According to ChEMBL document CHEMBL5634107, “The design, synthesis, and inhibition of Clostridioides difficile spore germination by acyclic and bicyclic tertiary amide analogs of cholate” (Eur J Med Chem, 2023):

Assays:
[1] = tested on: Clostridioides difficile; test: Inhibition of spore germination in Clostridium difficile R20291 assessed as residual activity at 125 uM measured every minute for 2 hrs by absorbance based analysis relative to control; format: functional
In short: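 Single-concentration screen of R20291 spores (OD580 1.0) in 100 mM sodium phosphate, pH 6.0, with 5 mg/mL bicarbonate and 2.5% DMSO. Compound at 125 μM final, in triplicate, with 6 mM taurocholate and 12 mM glycine. OD580 is read each minute for 2 h, normalized to time zero, and compared with untreated spores.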

[2] = tested on: Clostridioides difficile; test: Inhibition of spore germination in Clostridium difficile R20291 assessed as inhibition of spore germination measured every minute for 2 hrs by absorbance based analysis; format: functional, organism-based; details: R20291, 2 h
In short: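 Spores of strain R20291 diluted to OD580 1.0 in 100 mM sodium phosphate, pH 6.0, with 5 mg/mL sodium bicarbonate. Germinant is 6 mM taurocholate plus 12 mM glycine, with compound at various concentrations. OD580 is read every minute for 2 h and normalized to time zero. Value is fitted from percent germination versus log concentration.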

Compound | Activity [1] [%] | IC50 [2] [µM]
C[C@H](CCC(=O)N1CCc2cc(Cl)ccc21)[C@H]1CC[C@H]2[C@@H]3[C@H](O)C[C@@H]4C[C@H](O)CC[C@]4(C)[C@H]3C[C@H](O)[C@]12C | 70 | –
COc1ccc2c(c1)N(C(=O)CC[C@@H](C)[C@H]1CC[C@H]3[C@@H]4[C@H](O)C[C@@H]5C[C@H](O)CC[C@]5(C)[C@H]4C[C@H](O)[C@]13C)CC2 | 100 | –
CCN(CC)C(=O)CC[C@@H](C)[C@H]1CC[C@H]2[C@@H]3[C@H](O)C[C@@H]4C[C@H](O)CC[C@]4(C)[C@H]3C[C@H](O)[C@]12C | 0.05 | 29
C[C@H](CCC(=O)N1CCCC1)[C@H]1CC[C@H]2[C@@H]3[C@H](O)C[C@@H]4C[C@H](O)CC[C@]4(C)[C@H]3C[C@H](O)[C@]12C | 29 | 38
C[C@H](CCC(=O)N1CCc2cc(F)ccc21)[C@H]1CC[C@H]2[C@@H]3[C@H](O)C[C@@H]4C[C@H](O)CC[C@]4(C)[C@H]3C[C@H](O)[C@]12C | 5 | 0.4
COc1ccc2c(c1)CCN(C(=O)CC[C@@H](C)[C@H]1CC[C@H]3[C@@H]4[C@H](O)C[C@@H]5C[C@H](O)CC[C@]5(C)[C@H]4C[C@H](O)[C@]13C)C2 | 100 | –
C[C@H](CCC(=O)N1CCc2cc(Br)ccc21)[C@H]1CC[C@H]2[C@@H]3[C@H](O)C[C@@H]4C[C@H](O)CC[C@]4(C)[C@H]3C[C@H](O)[C@]12C | 90 | –
C[C@H](CCC(=O)N(C)c1ccccc1)[C@H]1CC[C@H]2[C@@H]3[C@H](O)C[C@@H]4C[C@H](O)CC[C@]4(C)[C@H]3C[C@H](O)[C@]12C | 31 | 32
C[C@H](CCC(=O)N1CCC(O)CC1)[C@H]1CC[C@H]2[C@@H]3[C@H](O)C[C@@H]4C[C@H](O)CC[C@]4(C)[C@H]3C[C@H](O)[C@]12C | 88 | –
C[C@H](CCC(=O)N1CCc2ccccc2C1)[C@H]1CC[C@H]2[C@@H]3[C@H](O)C[C@@H]4C[C@H](O)CC[C@]4(C)[C@H]3C[C@H](O)[C@]12C | 78 | –
C[C@H](CCC(=O)N1CCc2ccccc21)[C@H]1CC[C@H]2[C@@H]3[C@H](O)C[C@@H]4C[C@H](O)CC[C@]4(C)[C@H]3C[C@H](O)[C@]12C | 4 | 1
C[C@H](CCC(=O)N1CCc2cc(Br)ccc2C1)[C@H]1CC[C@H]2[C@@H]3[C@H](O)C[C@@H]4C[C@H](O)CC[C@]4(C)[C@H]3C[C@H](O)[C@]12C | 100 | –
Cc1ccc2c(c1)CCCN2C(=O)CC[C@@H](C)[C@H]1CC[C@H]2[C@@H]3[C@H](O)C[C@@H]4C[C@H](O)CC[C@]4(C)[C@H]3C[C@H](O)[C@]12C | 100 | –
C[C@H](CCC(=O)N1CCCCC1)[C@H]1CC[C@H]2[C@@H]3[C@H](O)C[C@@H]4C[C@H](O)CC[C@]4(C)[C@H]3C[C@H](O)[C@]12C | 15 | 37
Cc1ccc2c(c1)CCN2C(=O)CC[C@@H](C)[C@H]1CC[C@H]2[C@@H]3[C@H](O)C[C@@H]4C[C@H](O)CC[C@]4(C)[C@H]3C[C@H](O)[C@]12C | 100 | –
C[C@H](CCC(=O)N1CCc2c(Cl)cccc21)[C@H]1CC[C@H]2[C@@H]3[C@H](O)C[C@@H]4C[C@H](O)CC[C@]4(C)[C@H]3C[C@H](O)[C@]12C | 95 | –
C[C@H](CCC(=O)N1CCCc2ccccc21)[C@H]1CC[C@H]2[C@@H]3[C@H](O)C[C@@H]4C[C@H](O)CC[C@]4(C)[C@H]3C[C@H](O)[C@]12C | 17 | 22
